KCNK3 block = human KCNK3 channel inhibition, primary screen; B-score at 10 µM; O14649; 340,000 tested, 0.84% active; CHO-KCNK3 thallium flux, FluxOR fluorescence; stronger effect = lower value;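 active = B-score under library mean minus 4 SD, starting fluorescence ratio at most library mean plus 5 SD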;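 also: more negative B-score means stronger inhibition of thallium flux through KCNK3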
KCNQ1 block = human KCNQ1 channel inhibition; P51787; CHO-K1 KCNQ1, FluxOR thallium flux fluorescence; stronger effect = higher value; B-score at 10 µM; 310,000 tested, 1.3% active; AID 2642;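 active = compounds whose thallium flux B-score, printed positive for inhibition, exceeds three library SD while starting fluorescence stays within three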;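 also: channel opened by potassium depolarization with thallium stimulus after 20 min compound exposure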
Cl transport mod = modulates chloride dependent transport by human KCC2. Q9H2X9. KCC2 cells, thallium flux FluoZin-2 fluorescence. B-score of Tl+ flux slope (higher = more flux/activation; lower = inhibition) at 10 µM. 190,000 tested, 2.2% active. AID 1456;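 active = thallium flux slope and its plate-corrected score both differing from the plate sample mean at a set confidence after two filtering rounds, in either direction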;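 also: slope of fluorescence scaled to starting intensity during 10 to 20 s after thallium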
KCNK9 inh = blocks the human KCNK9 two-pore domain potassium channel; Q9NPC2; HEK293 KCNK9, FluxOR thallium flux fluorescence; stronger effect = lower value; B-score at 10 µM; 310,000 tested, 1.2% active;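 active = ratio B-score over 3 SD below the library mean, with starting fluorescence within 5 SD of its mean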;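 also: negative B-score means less thallium flux so channel inhibition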
hERG rescue = compounds protecting human hERG from proarrhythmic drug block | Q12809 | CHO-hERG, FluxOR thallium flux, dofetilide IC70 present | 310,000 tested, 0.51% active | activation (rescue from dofetilide block), less the hit threshold, % at 10 µM;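 active = activation above the mean of controls blocked by dofetilide plus 5 SD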;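 also: thallium influx through hERG after potassium depolarization seen as dye fluorescence rise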
KCNQ1 act = potentiators or activators of human KCNQ1 potassium channel | AID 2648 | P51787 | CHO-K1 KCNQ1, thallium flux FluxOR fluorescence; stronger effect = higher value | B-score at 10 µM | 310,000 tested, 0.35% active;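 active = fluorescence ratio B-score, a plate-corrected score, at least three library SD, with initial intensity B-score within 5 SD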
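Test system: CHO-K1 cells stably expressing KCNQ1 / Medium: assay buffer / Also added: depolarizing K+/Tl+ stimulus, K2SO4 and Tl2SO4 each 12.5 mM in 5x stock / Incubation: 90 min dye loading and 20 min compound exposure, both at room temperature / Signal: thallium influx via FluxOR fluorescence, kinetic imaging / Evaluation: B score of baseline-normalized fluorescence ratio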
KCNK9 inh conf = confirmation of human KCNK9 potassium channel inhibitors. shares compounds with KCNK9 inh. HEK293 KCNK9 cells, FluxOR thallium flux fluorescence. inhibition, % at 10 µM. 4,900 tested, 43% active. AID 492992;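 active = thallium signal inhibited by more than 5 SD of the compound-free buffer control wells, on both duplicate plates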;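 also: 0% = assay buffer control wells without compound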
Kir21 sel = mouse Kir2.1 off-target activity of KCNK9 modulators. shares compounds with KCNK9 inh. Kir2.1 cells, FluxOR thallium flux fluorescence. inhibition, % at 10 µM. 4,900 tested, 4% active;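 active = thallium signal drop more than 5 SD beyond the mean of the no-compound control wells, seen in both duplicate plates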;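 also: signal is fluorescence rise after thallium addition divided by baseline fluorescence; plate controls were assay buffer only for no effect and full block by chlorpromazine control for full effect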
Target sequence (P35561 whole entry, looked up): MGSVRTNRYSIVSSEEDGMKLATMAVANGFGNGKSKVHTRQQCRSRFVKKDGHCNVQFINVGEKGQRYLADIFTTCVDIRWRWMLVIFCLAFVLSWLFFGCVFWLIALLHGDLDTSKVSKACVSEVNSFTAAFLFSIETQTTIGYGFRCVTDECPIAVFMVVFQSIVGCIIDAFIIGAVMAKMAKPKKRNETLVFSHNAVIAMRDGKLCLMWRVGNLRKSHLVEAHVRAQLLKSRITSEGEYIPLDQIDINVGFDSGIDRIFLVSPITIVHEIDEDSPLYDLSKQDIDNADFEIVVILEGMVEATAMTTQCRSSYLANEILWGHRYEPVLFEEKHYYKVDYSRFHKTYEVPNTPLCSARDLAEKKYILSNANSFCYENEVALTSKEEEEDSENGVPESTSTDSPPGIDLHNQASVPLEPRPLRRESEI
KCNK9 uninduced = non-induced cell nonspecific activity of KCNK9 modulators | AID 492997 | inhibition, % at 10 µM | non-induced KCNK9-HEK293, FluxOR thallium flux | shares compounds with KCNK9 inh | 4,900 tested, 40% active;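 active = thallium signal drop beyond 5 SD of the untreated control mean, on both duplicate plates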;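 also: plate controls were buffer only IC0 wells for no effect and SID17386958 at its maximal inhibitory level for full effect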
Active calls of the source: *; i = inactive; . = no result shown. Sampled rows, rich in hits. Any-hit rate of the full collection: about 4.1%.

SMILES	KCNK3 block	KCNQ1 block	Cl transport mod	KCNK9 inh	hERG rescue	KCNQ1 act	KCNK9 inh conf	Kir21 sel	KCNK9 uninduced
CCCN(C(=O)CSc1ncnc2sccc12)c1c(N)n(Cc2ccccc2)c(=O)[nH]c1=O	i	.	.	.	.	.	.	.	.
COc1ccc(-c2n[nH]c(=S)n2-c2cc(OC)ccc2OC)cc1	i	i	.	i	-11	i	.	.	.
COc1ccc(F)cc1C(=O)C1CCCN(C(=O)c2cccc(N(C)C)c2)C1 (stereo not drawn)	i	i	.	i	-17	i	i	i	i
COc1ccc(NC(=O)CSCC(=O)N(C)Cc2ccc3c(c2)OCCO3)cc1	i	.	.	.	.	.	.	.	.
CCOC(=O)c1c(NC(=O)c2ccoc2C)sc(C(=O)N(C)C)c1C	i	i	.	i	-6	i	.	.	.
O=C(c1cc2sccc2n1Cc1ccc(F)cc1)N1CCCc2ccccc21	i	i	-2.2	-10*	-8	i	51%*	i	37%*
O=C(Nc1ccccc1)OCCc1ccccn1	i	.	.	.	.	.	.	.	.
Cc1ccc(C)c(OCC(=O)N2CCc3ccccc3C2)c1	i	i	.	i	-7	i	i	i	i
Oc1ccc(N2CCN(c3nc(-c4cccs4)nc4ccccc34)CC2)cc1	i	i	.	-8.4*	-12	i	i	i	i
CN(Cc1ccccc1)c1ccc(C(CC(N)=O)NC(=O)c2ccccc2)cc1[N+](=O)[O-] (stereo not drawn)	i	i	.	i	-9	i	.	.	.
CCOC(=O)c1ccc(-n2c(C)nc3c(cnn3-c3ccccc3Cl)c2=O)cc1	i	i	-0.37	i	-17	i	i	i	i
Cc1ccc(C)c(-n2ccnc2SCC(=O)c2c(N)n(C3CC3)c(=O)[nH]c2=O)c1	i	.	.	.	.	.	.	.	.
Nc1cc(Cl)ccc1C(=O)OCC(=O)N1CCCCCC1	i	.	.	.	.	.	.	.	.
COc1cccc(NC(=O)COC(=O)C2CC3CCCC(C2)C3=O)c1 (stereo not drawn)	i	.	.	.	.	.	.	.	.
Cc1ccc(F)c([C@H]2[C@H]3C=CC[C@@H](C)[C@@H]3C(=O)N2Cc2ccccc2)c1	i	i	-0.33	-8.6*	-26	i	52%*	i	60%*
CCOC(=O)c1sc2nc(CC(=O)OC)nc(NCCN3CCOCC3)c2c1C	i	i	-0.8	i	-7	i	.	.	.
O=C(NC1CCCCC1c1ccccc1)c1ccccc1 (stereo not drawn)	i	.	.	.	.	.	.	.	.
COc1ccc(N2CC(C(=O)N[C@@H](C)C(=O)NCc3ccccc3OC)CC2=O)cc1 (stereo partly drawn)	i	i	.	i	-12	i	.	.	.
CC(O)(c1ccc(Cl)cc1)C(c1ccccc1)c1ccccn1 (stereo not drawn)	i	.	.	.	.	.	.	.	.
CN(Cc1ccccc1)C1CCCN(C(=O)c2ccc(Cl)s2)C1 (stereo not drawn)	i	i	.	i	-8	i	i	i	i
O=c1c2ccccc2nnn1CSc1nc2ccccc2c(=O)n1Cc1ccco1	i	i	.	i	-7	i	.	.	.
COc1cccc(OCCOCCOc2ccc(C)cc2[N+](=O)[O-])c1	i	i	-0.92	i	-10	i	i	i	i
O=[N+]([O-])c1cc(S(=O)(=O)C(F)(F)F)ccc1N1CCN(c2ccccc2)CC1	i	i	-0.52	-8.3*	-2	i	i	i	35%*
O=S(=O)(c1ccccc1Oc1ccc(Cl)cc1Cl)N1CCCCC1	i	i	0.46	-9.9*	-8	i	45%*	i	i
Cc1ccc(N=Nc2c(O)n(CN3CCOCC3)c3ccccc23)cc1	i	i	.	i	-14	i	.	.	.
SMILES	KCNK3 block	KCNQ1 block	Cl transport mod	KCNK9 inh	hERG rescue	KCNQ1 act	KCNK9 inh conf	Kir21 sel	KCNK9 uninduced
CCN=C1SC(C(=O)Nc2cccc(C)c2)CC(=O)N1CC (stereo not drawn)	i	i	0.49	i	-24	i	.	.	.
CCOC(=O)COc1cc(-n2c(=S)[nH]c3cc(OC)c(OC)cc3c2=O)c(Cl)cc1Cl	i	i	-0.2	-13*	-6	16*	54%*	i	i
CN(C)CC/C=C1\c2ccc(F)cc2Sc2cc(F)c(Cl)cc21	i	i	.	i	-19	i	i	45%*	i
Cc1ccc(CN2CCSc3ccc(C(=O)NC4CCCC4)cc32)cc1	i	i	.	-11*	-8	i	52%*	i	31%*
CCOc1ccc(C(=O)Nc2ccc(S(=O)(=O)N3CCN(C)CC3)cc2)cc1	i	i	.	i	-3	i	.	.	.
CCc1cccc(C)c1N(C(=O)Cn1c(COC)nc2ccccc21)C(C)COC (stereo not drawn)	i	i	.	-10*	-10	i	40%*	i	25%*
COC1CCCCC1Nc1cc(C)cc(C)c1 (stereo not drawn)	i	i	-0.18	i	-2	i	.	.	.
COC(=O)C(C)Oc1cc(C)ccc1COc1ccc(-n2nc(C)n(C(F)F)c2=O)cc1 (stereo not drawn)	i	i	.	i	-8	i	i	i	i
COc1ccc(N2CC(C(=O)Nc3nc4ccc(S(C)(=O)=O)cc4s3)CC2=O)cc1 (stereo not drawn)	i	i	.	i	-6	i	.	.	.
CCCCCOc1ccc(/C(C)=N/NC2=NCCN2)cc1	i	i	.	i	-21	i	.	.	.
CCn1c(=O)c(CCC(=O)N2CCOCC2)c(C)c2c(C)nn(-c3ccccc3)c21	i	i	.	i	-10	i	i	i	i
COc1ccc(C2(CO)OC(CO)C(O)C2O)cc1 (stereo not drawn)	i	.	.	.	.	.	.	.	.
CC(CNC(=O)C1CCCN(S(=O)(=O)N2CCOCC2)C1)c1ccccc1 (stereo not drawn)	i	i	.	i	-5	i	.	.	.
